Assay results taken from PubChem BioAssay.
Activity calls are given as the source filed them.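 Rule for the calls: active = duplicate-averaged activation above buffer control mean plus 5 SD of those controls; inactive = the rest.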

experiment: nonspecific flux increase, KCNQ1-free cells – parental CHO cells, counter-screen for KCNQ1 potentiator project (AID 493006); conditions: parental CHO-K1 cells, FluxOR thallium flux, at 10 µM; stronger effect = higher value
Summary of the method: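 Test system: parental CHO-K1 cells, FluxOR dye-loaded / Probe or stimulus: potassium plus thallium depolarizing stimulus, 5x stock 12.5 mM K2SO4, Tl2SO4 / Timing: overnight 37 °C plating, 90 min dye, 20 min dark compound / Measured by: kinetic thallium-flux fluorescence / Read-out: max-minus-min fluorescence over baseline, percent of buffer-to-R-L3 span / Benchmarks: buffer and R-L3 controls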

SMILES | outcome | activation
COC(=O)c1c(NC(=O)CC2SC(N)=NC2=O)sc2c1CCC(C)C2 (centres undefined) | inactive | 
Cc1ccc2cc(/C=N/NC(=O)CN3CCCCC3)c(Cl)nc2c1 | inactive | 
Cc1cc(/C=C2\C(=N)N3N=C(C(C)C)SC3=NC2=O)c(C)n1Cc1ccccc1 | inactive | 
CSCC(C)N1CCC(n2nccc2NC(=O)CCOc2ccccc2)CC1 (centres undefined) | inactive | 
CCOc1cccc2sc(NC(=O)c3ccc(Br)s3)nc12 | inactive | 
CNCC/C=C1/c2ccccc2CSc2ccccc21 | inactive | 
CCCc1cc(=O)[nH]c(SCC(=O)Nc2ccc(Br)cc2Br)n1 | inactive | 
O=C(NC(=S)Nc1cccc(Cl)c1)c1cncc(Br)c1 | inactive | 
CCC(C)NC(=O)Cn1c(-c2ccccc2)cc(C(C)=O)c1C (centres undefined) | inactive | 
COc1cccc(-c2nc(=S)c3c(o2)CCCC3)c1 | inactive | 
CN(C)CCCN(C(=O)CCOc1ccccc1)c1nc2c(F)cccc2s1 | inactive | 
CCc1ccc(NC(=O)C(=O)NNC(=O)c2cccc(OC)c2)cc1 |  | 269% (active)
CCNc1nc(NCC)nc(C(=O)OCCO)n1 | inactive | 
COc1ccccc1C(=O)NNC(=O)C(=O)Nc1ccc(C)c(Cl)c1 |  | 552% (active)
Cc1cc(Cl)ccc1OCC(=O)N/N=C1\CC2C=CCC12 (centres undefined) | inactive | 
Nc1ccc(C2(c3ccc(N)cc3)OC(=O)c3ccccc32)cc1 | inactive | 
O=C(NC(=S)N1CCN(Cc2ccc3c(c2)OCO3)CC1)c1ccc(Cl)cc1 |  | 260% (active)
O=C1C(=O)N(CCCc2ccccc2)c2ccccc21 | inactive | 
Cc1ccc(NC(=O)Nc2ccc3c(c2)CCC3)cc1 | inactive | 
